Results taken from ChEMBL document CHEMBL2029228, “Antimalarial activity of 9a-N substituted 15-membered azalides with improved in vitro and in vivo activity over azithromycin” (J Med Chem, 2012).
Calls of active or inactive are those of the source. The calls are words filed in the database; no cut-off is given here.

Columns and labels:
Plasmodium berghei [1] = assay: Antimalarial activity against Plasmodium berghei KBG173 infected in mouse assessed as decrease in parasitemia at 2.5 mg/kg, ip BID administered on day 3, 4 and 5 post infection measured on day 31 relative to control; type: functional, organism-based; parameters: dose 2.5 mg/kg
In short: (§1)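 Male mice (24–30 g) inoculated intraperitoneally with 5 × 10⁶ P. berghei KBG-173-infected erythrocytes; parasitemia about 1.0–3.7% by day 3. Dosing twice daily on days 3–5 postinfection. Blood smears negative on day 31 counted as cured, scored as cured/total mice (5 per dose). Mice losing ≥20% body weight sacrificed.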

Plasmodium berghei [2] = assay: Antimalarial activity against Plasmodium berghei KBG173 infected in mouse assessed as decrease in parasitemia at 1.25 mg/kg, iv BID administered on day 3, 4 and 5 post infection measured on day 31 relative to control; type: functional, organism-based; parameters: dose 1.25 mg/kg; in short: as §1
Plasmodium berghei [3] = assay: Antimalarial activity against Plasmodium berghei KBG173 infected in mouse assessed as decrease in parasitemia at 1.25 mg/kg, ip BID administered on day 3, 4 and 5 post infection measured on day 31 relative to control; type: functional, organism-based; parameters: dose 1.25 mg/kg; in short: as §1
Plasmodium berghei [4] = assay: Antimalarial activity against Plasmodium berghei KBG173 infected in mouse assessed as decrease in parasitemia at 5 mg/kg, ip BID administered on day 3, 4 and 5 post infection measured on day 31 relative to control; type: functional, organism-based; parameters: dose 5 mg/kg; in short: as §1
Plasmodium berghei [5] = assay: Antimalarial activity against Plasmodium berghei KBG173 infected in mouse assessed as decrease in parasitemia at 2.5 mg/kg, iv BID administered on day 3, 4 and 5 post infection measured on day 31 relative to control; type: functional, organism-based; parameters: dose 2.5 mg/kg; in short: as §1
Plasmodium berghei [6] = assay: Antimalarial activity against Plasmodium berghei KBG173 infected in mouse assessed as decrease in parasitemia at 5 mg/kg, iv BID administered on day 3, 4 and 5 post infection measured on day 31 relative to control; type: functional, organism-based; parameters: dose 5 mg/kg; in short: as §1
Liver microsomes [7] = assay: Intrinsic clearance in human liver microsomes assessed per gram of liver at 1 uM after 60 mins at pH 7.4 by LC-MS/MS analysis; type: ADME, Microsome; details: pH 7.4, 1 h
In short: (§2)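 Liver microsomes (0.5 mg protein/mL) in 50 mM potassium phosphate pH 7.4 with 1.0 μM compound at 37 °C for 60 min. Reaction started with NADP/glucose-6-phosphate/MgCl₂/G6PDH cofactor mix; solvent 1% final. LC-MS/MS read-out. CLi from first-order elimination constant by nonlinear regression, corrected for incubation volume, assuming 52.5 mg microsomal protein/g liver.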

Mus musculus [8] = assay: Unbound clearance in CD1 mouse at 5 mg/kg, iv; type: ADME, organism-based; parameters: dose 5 mg/kg, route intravenous; details: in vivo
In short: (§3)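 Fraction unbound measured in mouse plasma by ultrafiltration at 1 μg/mL. Unbound clearance = blood clearance/fu, assuming blood/plasma ratio of 1. Blood clearance comes from male CD-1 mice dosed IV at 5 mg/kg, with tail-vein sampling up to 24 h and LC-MS/MS analysis.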

[9] = Oral bioavailability in CD1 mouse at 25 mg/kg; type: ADME, organism-based; details: in vivo
In short: (§4)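 Male CD-1 mice (N = 3 per route) dosed IV at 5 mg/kg or orally at 25 mg/kg while fasted, mostly in saline (2.5 mg/mL). Tail-vein blood taken up to 24 h, cardiac puncture at 30 h. Samples hemolyzed, protein-precipitated with acetonitrile plus internal standard, analysed by positive ESI LC-MS/MS.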

[10] = (§5) Half life in CD1 mouse at 5 mg/kg, iv; type: ADME, organism-based; parameters: dose 5 mg/kg, route intravenous; details: CD1, mouse, in vivo; in short: as §4
[11] = Fraction unbound in CD1 mouse plasma at 5 mg/kg, iv; type: ADME, organism-based; parameters: dose 5 mg/kg, route intravenous; in short: as §3
Plasmodium berghei [12] = assay: Antimalarial activity against Plasmodium berghei KBG173 infected in mouse assessed as increase in mouse survival time at 5 mg/kg, iv BID administered on day 3, 4 and 5 post infection relative to azithromycin; type: functional
In short: (§6)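 Male mice (24−30 g) inoculated intraperitoneally with 5 × 10⁶ P. berghei KBG-173-infected erythrocytes; parasitemia 1.0–3.7% by day 3. IV dosing twice daily on days 3, 4 and 5 post-infection. Read-out is the survival time of the last animal alive. Mice blood-smear negative on day 31 counted as cured; mice losing ≥20% body weight sacrificed.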

Plasmodium falciparum = assay: Antimalarial activity against mefloquine-resistant Plasmodium falciparum TM91C235 assessed as [3H]hypoxanthine incorporation after 48 hrs; type: functional, organism-based
In short: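 Tritiated hypoxanthine incorporation assay (Desjardins method, Milhous modification) with 48 h drug exposure. Uses P. falciparum clone TM91C235 (Southeast Asian, mefloquine-resistant). Compounds 2-fold diluted over 11 concentrations. IC50 derived by nonlinear logistic dose-response fitting, averaged where multiple runs were done.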

[13] = Clearance at steady state in CD1 mouse at 5 mg/kg, iv; type: ADME, organism-based; parameters: dose 5 mg/kg, route intravenous; details: in vivo, read-out: CLss; in short: as §4
[14] = Volume of distribution at steady state in CD1 mouse at 5 mg/kg, iv; type: ADME, organism-based; parameters: dose 5 mg/kg, route intravenous; details: in vivo, read-out: Vdss; in short: as §4
[15] = (§7) Plasma protein binding in mouse at 1 ug/ml after 30 mins; type: ADME, cell-free; details: read-out: PPB (converted)
In short: (§8)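 Ultrafiltration on mouse plasma preincubated 15 min at 37 °C, compound spiked to 1 μg/mL final. Aliquots taken at 0 and 15 min, remainder spun through a 10 kDa filter for 30 min at 37 °C, 2850 g. Filtrate deproteinized and analysed by LC-MS/MS.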

HepG2 = assay: Cytotoxicity against human HepG2 cells after 24 hrs by MTS assay; type: cell-based; details: HepG2, 24 h
In short: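 HepG2 cells kept in RPMI 1640 with 10% FBS plus antibiotics at 37 °C, 5% CO₂. 50 000 cells per well exposed to 10 two-fold serial dilutions for 24 h. MTS reagent then added for 2 h more, absorbance read at 490 nm, IC50 derived.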

Liver microsomes [16] = assay: Intrinsic clearance in rat liver microsomes assessed per gram of liver at 1 uM after 60 mins at pH 7.4 by LC-MS/MS analysis; type: ADME, Microsome; details: pH 7.4, 1 h; in short: as §2
Liver = assay: Intrinsic clearance in mouse liver microsomes assessed per gram of liver at 1 uM after 60 mins at pH 7.4 by LC-MS/MS analysis; type: ADME, Microsome; details: pH 7.4, 1 h; in short: as §2
Plasma = assay: as §7; type: ADME, cell-free; details: 0.5 h; in short: as §8
Plasmodium berghei [17] = assay: Antimalarial activity against Plasmodium berghei KBG173 infected in mouse assessed as decrease in parasitemia at 10 mg/kg, iv BID administered on day 3, 4 and 5 post infection measured on day 31 relative to control; type: functional, organism-based; parameters: dose 10 mg/kg; in short: as §1
Plasmodium berghei [18] = assay: Antimalarial activity against Plasmodium berghei KBG173 infected in mouse assessed as mouse survival time at 15 mg/kg, iv BID administered on day 3, 4 and 5 post infection; type: functional; in short: as §6
Plasmodium berghei [19] = assay: Antimalarial activity against Plasmodium berghei KBG173 infected in mouse assessed as mouse survival time at 5 mg/kg, iv BID administered on day 3, 4 and 5 post infection; type: functional; in short: as §6
Plasmodium berghei [20] = assay: Antimalarial activity against Plasmodium berghei KBG173 infected in mouse assessed as cured mouse at 5 mg/kg, iv BID administered on day 3, 4 and 5 post infection measured up to day 31; type: functional, organism-based; parameters: dose 5 mg/kg; in short: as §1
Mus musculus [21] = assay: as §5; type: ADME, organism-based; parameters: dose 5 mg/kg, route intravenous; details: mouse, in vivo; in short: as §4
Plasmodium berghei [22] = assay: Antimalarial activity against Plasmodium berghei KBG173 infected in mouse assessed as cured mouse at 15 mg/kg, iv BID administered on day 3, 4 and 5 post infection measured up to day 31; type: functional, organism-based; parameters: dose 15 mg/kg; in short: as §1

With `CCN(CC)CCCC(C)Nc1ccnc2cc(Cl)ccc12` (configuration not stated) the Activity (Plasmodium berghei [1]) was “inactive”, the Activity (Plasmodium berghei [2]) was “inactive” and the Activity (Plasmodium berghei [3]) was “inactive”. For the same molecule, the Activity (Plasmodium berghei [4]) was “inactive”, the Activity (Plasmodium berghei [5]) was “inactive” and the Activity (Plasmodium berghei [6]) was “inactive”.
In the case of `CC[C@H]1OC(=O)[C@H](C)[C@@H](O[C@H]2C[C@@](C)(OC)[C@@H](O)[C@H](C)O2)[C@H](C)[C@@H](O[C@@H]2O[C@H](C)C[C@H](N(C)C)[C@H]2O)[C@](C)(O)C[C@@H](C)CN(CCC(=O)N[C@H](C)c2cccc3ccccc23)[C@H](C)[C@@H](O)[C@]1(C)O`, the CLint (Liver microsomes [7]) is reported as 1.8 mL/min/g, the CL free (Mus musculus [8]) is reported as 81 mL/min/kg and the bioavailability [9] is reported as 23.6%. It also gave a half-life [10] of 990 min, a fraction unbound [11] of 0.13 and a Survival (Plasmodium berghei [12]) of -9 days. The IC50 (Plasmodium falciparum) was 95 nM, the clearance [13] was 10.5 mL/min/kg and the Vd [14] was 7.8 L/kg. For the same molecule, the fraction unbound at 0.5 h, 1 ug/ml [15] was 0.13 and the IC50 (HepG2) was greater than 30 µM.
In the case of `CC[C@H]1OC(=O)[C@H](C)[C@@H](O[C@H]2C[C@@](C)(OC)[C@@H](O)[C@H](C)O2)[C@H](C)[C@@H](O[C@@H]2O[C@H](C)C[C@H](N(C)C)[C@H]2O)[C@](C)(O)C[C@@H](C)CN(CCCNC(=O)CCc2ccccc2)[C@H](C)[C@@H](O)[C@]1(C)O`, the CLint (Liver microsomes [7]) is reported as less than 0.6 mL/min/g, the CL free (Mus musculus [8]) is reported as 54 mL/min/kg and the bioavailability [9] is reported as 12.7%. For the same molecule, the CLint (Liver microsomes [16]) was less than 0.6 mL/min/g, the half-life [10] was 414 min and the fraction unbound [11] was 0.43. For the same molecule, the Survival (Plasmodium berghei [12]) was -12 days, the IC50 (Plasmodium falciparum) was 70 nM and the clearance [13] was 23.3 mL/min/kg. For the same molecule, the CLint (Liver) was less than 0.6 mL/min/g, the Vd [14] was 5 L/kg and the PPB (Plasma) was 43%. The IC50 (HepG2) was greater than 50 µM.
With `CC[C@H]1OC(=O)[C@H](C)[C@@H](O[C@H]2C[C@@](C)(OC)[C@@H](O)[C@H](C)O2)[C@H](C)[C@@H](O[C@@H]2O[C@H](C)C[C@H](N(C)C)[C@H]2O)[C@](C)(O)C[C@@H](C)CN(C)[C@H](C)[C@@H](O)[C@]1(C)O` [AZITHROMYCIN] the Activity (Plasmodium berghei [17]) was “inactive”, the Survival (Plasmodium berghei [18]) was 19 days and the Survival (Plasmodium berghei [19]) was 17 days. The CL free (Mus musculus [8]) was 23.2 mL/min/kg, the Activity (Plasmodium berghei [20]) was “inactive” and the bioavailability [9] was 72%. For the same molecule, the t1/2 (Mus musculus [21]) was 8.3 h, the fraction unbound [11] was 0.69 and the Activity (Plasmodium berghei [22]) was “inactive”. It also gave a clearance [13] of 16 mL/min/kg, a Vd [14] of 8.8 L/kg and an IC50 (HepG2) greater than 50 µM.
